Assay results: ChEMBL document CHEMBL1123427, “Synthesis of thyrotropin-releasing hormone analogues. 2. Tripeptides structurally greatly differing from TRH with high central nervous system activity” (1986)
Residues, ends and D or L forms follow the SMILES beside them.

Legend:
Rattus norvegicus [1] = species: Rattus norvegicus; experiment: Thyrotropin releasing activity (TSH) was evaluated by measuring the TSH response to the compound by radioimmunoassay in two doses in the rat; np denotes Slightly significant but not parallel TSH response to the lower and upper dose s used; format: functional, organism-based
In short: (§1)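 Rat two-point assay at 1 and 10 μg. TSH response is measured by radioimmunoassay. Compounds are dissolved in physiological saline (5 mL/kg), and controls receive the same volume of saline. n = 10 animals per treatment. Significance is given as p < 0.01 and p < 0.001.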

Mus musculus = species: Mus musculus; experiment: Reduction of hexobarbital induced sleeping time in mice.; format: functional
Rattus norvegicus [2] = species: Rattus norvegicus; experiment: Dose that inhibited cataleptic effect of haloperidol in rat by 50%; format: functional
Rattus norvegicus [3] = species: Rattus norvegicus; experiment: Thyrotropin releasing activity (TSH) was evaluated by measuring the TSH response to the compound by radioimmunoassay in two doses in the rat; format: functional; in short: as §1
Rattus norvegicus [4] = experiment: Ability of 80 mg/kg to inhibit the cataleptic effect of haloperidol in rat; format: functional
Rattus norvegicus [5] = species: Rattus norvegicus; experiment: Doses that inhibited cataleptic effect of haloperidol in rat by 50%; format: functional
Rattus norvegicus [6] = experiment: Ability of 80 mg/kg to inhibit the cataleptic effect of haloperidol in rat; Potentiating effect; format: functional, organism-based; parameters: dose 80 mg/kg; conditions: at 80 mg/kg

## CCC[C@H](NC(=O)[C@@H]1CCCC(=O)N1)C(=O)N1CSC[C@@H]1C(N)=O
Rattus norvegicus [1]
  Activity: Slightly significant but not parallel

## CCC[C@H](NC(=O)[C@@H]1CCCC(=O)N1)C(=O)N1CSC[C@H]1C(N)=O
Mus musculus
  Sleeping time: 23.6 min
Rattus norvegicus [2]
  ED50: 60.3 mg/kg

## CCC[C@H](NC(=O)[C@@H]1CCC(=O)N1)C(=O)N[C@H](CCSC)C(N)=O
Mus musculus
  Sleeping time: 46.1 min
Rattus norvegicus [3]
  Activity: 0%
Rattus norvegicus [4]
  inhibition in vivo at 80 mg/kg: 20%

## CC(C)C[C@H](NC(=O)[C@@H]1CCCN1)C(=O)N1CCC[C@H]1C(N)=O (H-Pro-Leu-Pro-NH2)
Mus musculus
  Sleeping time: 65.6 min
Rattus norvegicus [1]
  Activity: Slightly significant but not parallel
Rattus norvegicus [4]
  inhibition in vivo at 80 mg/kg: 0%

## CC(C)C[C@H](NC(=O)[C@@H]1CCC(=O)N1)C(=O)NCC(N)=O (HELM PEPTIDE1{[Glp].L.G.[am]}$$$$V2.0)
Mus musculus
  Sleeping time: 35.8 min
Rattus norvegicus [4]
  inhibition in vivo at 80 mg/kg: 0%

## CCC[C@H](NC(=O)[C@@H]1CCC(=O)N1)C(=O)N[C@@H](CC(C)C)C(N)=O (HELM PEPTIDE1{[Glp].[Nva].L.[am]}$$$$V2.0)
Mus musculus
  Sleeping time: 43 min
Rattus norvegicus [3]
  Activity: 0%
Rattus norvegicus [4]
  inhibition in vivo at 80 mg/kg: 20%

## CCC[C@H](NC(=O)[C@@H]1CCC(=O)N1)C(=O)N1CSC[C@H]1C(N)=O (HELM PEPTIDE1{[Glp].[Nva].[O=C([C@@H]1CSCN1[*:1])[*:2]].[am]}$$$$V2.0)
Mus musculus
  Sleeping time: 26.4 min
Rattus norvegicus [2]
  ED50: 56 mg/kg
Rattus norvegicus [3]
  Activity: 0%

## CC(C)C[C@H](NC(=O)[C@@H]1CCCC(=O)N1)C(=O)N1CCC[C@H]1C(N)=O [POSATIRELIN]
Mus musculus
  Sleeping time: 16.4 min
Rattus norvegicus [3]
  Activity: 2.7%
Rattus norvegicus [5]
  ED50: 23.5 mg/kg

## CC(=O)N1CCC[C@H]1C(=O)N[C@@H](CC(C)C)C(=O)N1CCC[C@H]1C(N)=O (Ac-Pro-Leu-Pro-NH2)
Mus musculus
  Sleeping time: 37.6 min
Rattus norvegicus [4]
  inhibition in vivo at 80 mg/kg: 0%

## CC(C)C[C@H](NC(=O)[C@@H]1CCC(=O)O1)C(=O)N1CCC[C@H]1C(N)=O
Mus musculus
  Sleeping time: 36.8 min
Rattus norvegicus [4]
  inhibition in vivo at 80 mg/kg: 40%

## CC(C)C[C@H](NC(=O)[C@@H]1CCC(=O)N1)C(=O)N1CCCC[C@H]1C(N)=O (HELM PEPTIDE1{[Glp].L.[O=C([C@@H]1CCCCN1[*:1])[*:2]].[am]}$$$$V2.0)
Mus musculus
  Sleeping time: 16.6 min
Rattus norvegicus [2]
  ED50: 38.5 mg/kg
Rattus norvegicus [3]
  Activity: 7.2%

## NC(=O)[C@@H]1CCCN1C(=O)[C@H](Cc1c[nH]cn1)NC(=O)[C@@H]1CCC(=O)N1 [PROTIRELIN]
Mus musculus
  Sleeping time: 24.8 min
Rattus norvegicus [3]
  Activity: 100%
Rattus norvegicus [4]
  inhibition in vivo at 80 mg/kg: 40%

## CC(C)C[C@H](NC(=O)[C@@H]1CNC(=O)N1)C(=O)N1CCC[C@H]1C(N)=O
Mus musculus
  Sleeping time: 25.8 min
Rattus norvegicus [3]
  Activity: 0%
Rattus norvegicus [4]
  inhibition in vivo at 80 mg/kg: 40%

## CCC[C@H](NC(=O)[C@@H]1CCC(=O)N1)C(=O)N[C@H](C(N)=O)[C@@H](C)CC (HELM PEPTIDE1{[Glp].[Nva].I.[am]}$$$$V2.0)
Mus musculus
  Sleeping time: 47.7 min
Rattus norvegicus [3]
  Activity: 0%
Rattus norvegicus [6]
  inhibition: Potentiating effect

## CCC[C@H](NC(=O)[C@@H]1CCCC(=O)N1)C(=O)N1CCC[C@H]1C(N)=O
Mus musculus
  Sleeping time: 19.7 min
Rattus norvegicus [2]
  ED50: 10.6 mg/kg
Rattus norvegicus [3]
  Activity: 0%

## CC(C)C[C@H](NC(=O)[C@@H]1CCC(=O)N1)C(=O)N1CCCC[C@H]1C(=O)O (HELM PEPTIDE1{[Glp].L.[O=C(O)[C@@H]1CCCCN1[*:1]]}$$$$V2.0)
Mus musculus
  Sleeping time: 33.3 min
Rattus norvegicus [1]
  Activity: Slightly significant but not parallel
Rattus norvegicus [4]
  inhibition in vivo at 80 mg/kg: 20%

## CC(C)C[C@H](NC(=O)[C@@H]1CSCN1)C(=O)N1CCC[C@H]1C(N)=O (HELM PEPTIDE1{[O=C([C@@H]1CSCN1)[*:2]].L.P.[am]}$$$$V2.0)
Mus musculus
  Sleeping time: 35 min
Rattus norvegicus [3]
  Activity: 0%
Rattus norvegicus [4]
  inhibition in vivo at 80 mg/kg: 0%

## CC(C)C[C@H](NC(=O)[C@@H]1CCC(=O)N1)C(=O)N1CSC[C@H]1C(N)=O (HELM PEPTIDE1{[Glp].L.[O=C([C@@H]1CSCN1[*:1])[*:2]].[am]}$$$$V2.0)
Mus musculus
  Sleeping time: 17.2 min
Rattus norvegicus [2]
  ED50: 31.4 mg/kg
Rattus norvegicus [3]
  Activity: 0%
